Calls of active or inactive are those of the source.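 Rule for the calls, unless noted: active = inhibition above 20% together with a positive visual image hit; inconclusive = visual image hit but inhibition not above 20%; inactive = no visual image hit.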

Experimental findings from PubChem BioAssay are described below.

Assay [1] can be described thus: inhibitors of TNFa-induced NFkB p65 translocation, primary screen, imaging, HUVEC, MLSMR starter and 10KST1 sets (AID 438).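 For inhibition: signal is the nuclear over cytoplasmic p65 intensity ratio per well.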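 Note: compound added about 3h40 before a 20 min TNFalpha stimulation.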 The following applies: HUVEC TNFa-induced p65 nuclear translocation; cell count: measured here: nuclei count (cytotoxicity indicator), at 2.08 µM unless noted; inhibition: at 2 µM, stronger effect = higher value unless noted.
Assay [2] is described as follows: inhibitors of mutant huntingtin aggregation, primary screen, imaging, exon1htt(103Q)mCFP cells, high-content imaging (AID 483;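 active = visual image review flags a hit and inhibition of aggregation exceeds 20%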;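 note: compound exposure lasted 3 days before fixation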;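 for nuclei count: percent of the per-plate median nuclei count of sample wells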). The following applies: exon1htt(103Q)mCFP cell line, aggregate imaging, at 2 µM; inhibition of aggregation: stronger effect = higher value; nuclei count: measured here: cell count, toxicity.
Assay [3] is described as follows: inhibitors of E-selectin induction by TNFa, primary screen, imaging, HUVEC, immunofluorescence, MLSMR starter and 10KST1 sets (AID 487;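 active = visually confirmed hit in the image check and inhibition above 20%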;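 for inhibition: signal is fraction of cell area covered by stained E-selectin grains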;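 for nuclei count: 100% = median nuclei count of all wells on the same plate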). The note with it: HUVEC TNFalpha-induced E-selectin immunofluorescence imaging, at 2 µM; inhibition: stronger effect = higher value; nuclei count: measured here: cell number, toxicity.
Assay [4] addresses Voltage-gated potassium channel subunit beta-2 (Rattus norvegicus) (UniProt P62483). Kind of assay: KvBeta enzyme negative modulators, primary screen, biochemical, NADPH fluorescence (AID 622;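 active = fluorescence slope higher than the sample average by over 3 SD, cut at about -0.22 in these data, passing the limit was not always enough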;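 note: slope of raw intensity against log time taken from 70 to 1610 s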). The note with it: recombinant KvBeta, 4-cyanobenzaldehyde reduction, at 10 µM, stronger effect = higher value.
The target is the same in assay [5]. Kind of assay: KvBeta positive modulators, primary screen, biochemical, NADPH fluorescence (AID 623;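 active = NADPH fluorescence slope more negative than the mean of all samples by about 3 SD, 99.7% confidence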;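 note: fluorescence intensity change per second fitted from 20 to 320 s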). The following applies: Recombinant KvBeta, NADPH fluorescence decrease slope, 10 min; at 10 µM; stronger effect = lower value.
For assay [6], the target named is Alpha-2C adrenergic receptor (Homo sapiens) (UniProt P18825). The assay can be described thus: modulators of alpha2C/GIRK thallium flux, primary screen, cell-based, HEK293 alpha2C/GIRK1/2 (AID 624;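 active = fluorescence slope after compound addition differing from the mean of all screened samples at 99.7% confidence, in either direction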;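 note: slope of fluorescence ratio to pre-addition baseline per second over 15 to 24 s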). The note with it: thallium flux BTC fluorescence, at 10 µM, actives lie on both sides.
Assay [7] can be described thus: inhibitors of Sendai virus-induced IRF3 signaling, primary screen, TLR/RLR signaling modifier project, cell-based, Sendai virus stimulus, luciferase, 10K MLSCN set (AID 602276;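 active = inhibition at or above 50% at 10 µM; inactive = inhibition below 50%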;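 note: firefly luciferase from ISG56 promoter only with Renilla not read in this screen; 0% = Sendai virus plus DMSO and 100% = medium plus DMSO without virus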). The note with it: HEK293 RL24 IRF3 luciferase reporter, at 10 µM, stronger effect = higher value. For orientation: A reporter such as luciferase makes a cellular process visible.
Assay [8] can be described thus: inhibitors of poly I:C-induced TLR3 signaling, primary screen, cell-based, poly I:C stimulus, luciferase, 10K MLSCN set (AID 602277;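 active = inhibition of the reporter signal at or above 50%; inactive = inhibition below 50%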). The following applies: HEK293-TLR3 RL24 IRF3 luciferase reporter, at 10 µM, stronger effect = higher value.
In assay [9] the target is Muscarinic acetylcholine receptor M4 (Homo sapiens) (UniProt P08173). Kind of assay: compounds altering M4/GIRK thallium flux, either direction, primary screen, M4 allosteric agonist project, cell-based, HEK293 M4/GIRK, BTC-AM (AID 625;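 active = fluorescence slope after compound addition differing from the mean of all tested samples at 99.7% confidence, mostly higher but some lower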;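 note: thallium influx through GIRK channels coupled to M4 in HEK293 cells with BTC-AM dye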). The note with it: at 10 µM, actives lie on both sides. In short, it runs like this: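 assay system = HEK293 cells with M4 receptor and GIRK channels | medium = pH 7.3 thallium assay buffer | doses = 10 µM final, single point | timing = cells overnight at 37 °C, BTC-AM loading 1 h, reads 2 min total | signal = BTC-AM fluorescence, 1 Hz kinetic reads | read-out = post-addition slope, 15–24 s, of baseline-normalized fluorescence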
Muscarinic acetylcholine receptor M4 (Homo sapiens), sequence (P08173 whole entry, looked up): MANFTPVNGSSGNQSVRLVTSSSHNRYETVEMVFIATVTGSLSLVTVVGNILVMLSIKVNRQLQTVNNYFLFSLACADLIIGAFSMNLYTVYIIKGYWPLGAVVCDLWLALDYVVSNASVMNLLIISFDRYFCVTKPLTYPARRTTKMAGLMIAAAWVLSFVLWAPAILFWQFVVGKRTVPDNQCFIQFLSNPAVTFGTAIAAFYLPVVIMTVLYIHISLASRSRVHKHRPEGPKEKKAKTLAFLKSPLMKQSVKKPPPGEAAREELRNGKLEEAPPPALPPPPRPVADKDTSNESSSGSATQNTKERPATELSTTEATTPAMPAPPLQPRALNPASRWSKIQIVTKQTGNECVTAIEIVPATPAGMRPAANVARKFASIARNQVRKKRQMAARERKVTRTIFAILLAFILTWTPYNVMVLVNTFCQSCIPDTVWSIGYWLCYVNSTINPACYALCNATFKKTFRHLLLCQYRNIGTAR

Alpha-2C adrenergic receptor (Homo sapiens), sequence (P18825 whole entry, looked up): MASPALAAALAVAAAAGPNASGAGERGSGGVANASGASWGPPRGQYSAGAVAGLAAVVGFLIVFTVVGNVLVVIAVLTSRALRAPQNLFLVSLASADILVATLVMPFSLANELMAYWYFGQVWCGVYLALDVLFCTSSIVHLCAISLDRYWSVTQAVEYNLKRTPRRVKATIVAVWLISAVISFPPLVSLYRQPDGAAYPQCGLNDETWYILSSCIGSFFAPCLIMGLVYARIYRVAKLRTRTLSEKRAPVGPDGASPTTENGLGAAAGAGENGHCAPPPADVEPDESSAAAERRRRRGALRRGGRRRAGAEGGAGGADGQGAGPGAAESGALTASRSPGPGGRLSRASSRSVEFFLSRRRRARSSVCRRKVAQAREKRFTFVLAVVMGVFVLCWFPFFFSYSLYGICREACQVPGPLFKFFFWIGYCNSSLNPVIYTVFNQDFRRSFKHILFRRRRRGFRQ
Voltage-gated potassium channel subunit beta-2 (Rattus norvegicus), sequence (P62483 whole entry, looked up): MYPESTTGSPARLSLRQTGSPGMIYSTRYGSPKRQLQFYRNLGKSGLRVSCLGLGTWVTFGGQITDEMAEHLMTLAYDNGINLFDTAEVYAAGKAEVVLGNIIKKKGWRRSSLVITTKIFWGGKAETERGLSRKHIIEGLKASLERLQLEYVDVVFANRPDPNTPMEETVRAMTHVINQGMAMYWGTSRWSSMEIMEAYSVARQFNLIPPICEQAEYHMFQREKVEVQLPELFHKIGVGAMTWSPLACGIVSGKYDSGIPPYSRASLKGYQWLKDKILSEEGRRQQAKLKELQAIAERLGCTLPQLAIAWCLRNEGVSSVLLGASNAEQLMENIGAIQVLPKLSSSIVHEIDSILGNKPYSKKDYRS

Usually inhibition stands for the drop in the measured response relative to a control, in per cent. In assay [1], `COc1ccc(C2SCC(=O)Nc3c2c(=O)[nH]n3C2CCCCCC2)cc1OC` (centres undefined) returned a cell count of 316. Besides, the inhibition is 21% (inactive) in assay [1], -11.5% (inactive) in [3], 13.9% (inactive) in assay [7] and 23.3% (inactive) in [8]. Moreover, the inhibition of aggregation in [2] was -0.4% (inactive). The nuclei count in assay [2] stood at 97.9%; in [3], 109%. The fluorescence slope in assay [4] is -0.614 (inactive). Further, in [5], the NADPH fluorescence slope is -4.2e-05 (inactive). Also, the slope in assay [6] is 0.00412 (inactive).

Compound `N=C(N)c1c(O)n(C2CCCCC2)c(=O)n(C2CCCCC2)c1=O` came in with a cell count in assay [1] of 460. The inhibition in assay [1] was -13.4% (inactive); in assay [3], -11% (inactive); in assay [7], 16.7% (inactive); in assay [8] it was 31.3% (inactive). Besides, the inhibition of aggregation in [2] was -10.9% (inactive). Also, the nuclei count in assay [2] was 102%; in assay [3], 89.8%. Also, the fluorescence slope in assay [4] is -0.502 (inactive). Moreover, in assay [5], the NADPH fluorescence slope was -1.1e-05 (inactive). The slope in assay [6] is 0.00599 (inactive).

In the case of `CCCNS(=O)(=O)c1ccc(OCC(=O)N2CCN(Cc3ccccc3)CC2)cc1`, the cell count in [1] is 296. Moreover, the inhibition was -7.1% (inactive) in [1], -3.1% (inactive) in assay [3], -3.33% (inactive) in assay [7] and -4.45% (inactive) in [8]. For the same compound, the inhibition of aggregation in assay [2] is -5% (inactive). Besides, the results for the nuclei count in [2] and in assay [3] were 115% and 110%, respectively. In addition, in assay [4], the fluorescence slope is -0.476 (inactive). Moreover, the NADPH fluorescence slope in [5] is -7e-05 (inactive). Also, the slope in assay [6] was 0.00533 (inactive).

As to `CC1(C)Cc2c(sc3c2C(=O)NC(c2cccnc2)N3)CO1` (centres undefined), the cell count in assay [1] came out at 328. In addition, the inhibition in assay [1] is 6.5% (inactive); in [3] it was 4.5% (inactive); in assay [7], 3.52% (inactive); in assay [8] it was 5.63% (inactive). In addition, the inhibition of aggregation in assay [2] was 6% (inactive). For the same compound, the nuclei count in [2] was determined as 98.3%; in [3], 106%. Also, the fluorescence slope in [4] was -0.584 (inactive). In addition, the NADPH fluorescence slope in assay [5] was -3.1e-05 (inactive). Moreover, the slope in assay [6] was 0.00356 (inactive).

The compound `Cn1c(=O)cc(OCC(=O)N2CCN(C3CCCCC3)CC2)c2ccccc21` registered a cell count in [1] of 535. Further, the inhibition in assay [1] was -5.5% (inactive); in [3] it was -119% (inactive); in assay [7] it was 2.25% (inactive); in assay [8] it was 55.3% (active). Further, the inhibition of aggregation in [2] was 14.2% (inactive). Besides, the nuclei count in assay [2] is 81.7%; in assay [3], 113%. Besides, the fluorescence slope in assay [4] was -0.533 (inactive). The NADPH fluorescence slope in assay [5] is -5e-05 (inactive). Moreover, the slope in assay [6] is 0.00729 (inactive).

In assay [1], `COC(=O)C1C2c3ccccc3OC1(C)N=c1s/c(=C/c3cnn(C)c3C)c(=O)n12` (centres undefined) had a cell count of 469. Besides, the inhibition was 10.9% (inactive) in [1], -82.7% (inactive) in assay [3], 15.6% (inactive) in [7] and 23.4% (inactive) in assay [8]. The inhibition of aggregation in [2] is 0.9% (inactive). Further, the nuclei count in assay [2] was 115%; in assay [3] it was 112%. Also, in assay [4], the fluorescence slope is -0.332 (inactive). For the same compound, the NADPH fluorescence slope in assay [5] was -4.9e-05 (inactive). In addition, the slope in assay [6] was 0.00428 (inactive).

`CCC(=NCCCN1CCOCC1)c1c(O)n(Cc2ccccc2)c(=O)[nH]c1=O`: in assay [1], the cell count was found to be 481. Moreover, the inhibition in [1] was 0.8% (inactive); in assay [3] it was -36.6% (inactive); in assay [7], -4.98% (inactive); in assay [8], 1.2% (inactive). In assay [2], the inhibition of aggregation was 8.2% (inactive). The nuclei count in assay [2] amounted to 101%; in [3] it was 167%. For the same compound, in [4], the fluorescence slope is -0.629 (inactive). The NADPH fluorescence slope in [5] was -2.2e-05 (inactive). Further, the slope in assay [6] was 0.00745 (inactive).

Turning to `CC1CCN2c3nc4ccccn4c(=O)c3CC3(C(=O)N(C)C(=O)N(C)C3=O)C2C1` (centres undefined), the cell count in assay [1] worked out at 459. Besides, the inhibition is -8.6% (inactive) in assay [1], -10% (inactive) in assay [3], 10.8% (inactive) in [7] and 16.3% (inactive) in [8]. Besides, the inhibition of aggregation in [2] is 11.4% (inactive). Besides, the values for the nuclei count in assay [2] and in assay [3] were 76.7% and 95.1%, respectively. Besides, the fluorescence slope is -0.523 (inactive) in assay [4] and 0.00473 (inactive) in assay [9]. Besides, the NADPH fluorescence slope in [5] was -6.2e-05 (inactive).

As to `O=C1C2CCCN2C(c2ccc(Cl)c(Cl)c2)N1c1ccccn1` (centres undefined), the cell count in assay [1] amounted to 499. For the same compound, the inhibition in assay [1] was -2.1% (inactive); in assay [3], 17.4% (inactive); in [7], 17.8% (inactive); in assay [8] it was 12.7% (inactive). Further, the inhibition of aggregation in assay [2] was 0.2% (inactive). Also, the nuclei count in [2] stood at 98.4%; in [3], 101%. Moreover, the fluorescence slope in [4] was -0.552 (inactive); in assay [9] it was 0.00578 (inactive). In addition, in assay [5], the NADPH fluorescence slope is -4e-05 (inactive).

As to `O=C(c1ccc2nc(-c3ccco3)c(-c3ccco3)nc2c1)N1CCC2(CC1)OCCO2`, the cell count in [1] was determined as 597. The inhibition was -12.6% (inactive) in [1], 9% (inactive) in [3], -1.04% (inactive) in [7] and -7.99% (inactive) in assay [8]. Further, the inhibition of aggregation in assay [2] is -4.6% (inactive). Moreover, the nuclei count in assay [2] is 93.5%; in assay [3], 105%. In addition, in [4], the fluorescence slope is -0.104 (inactive). Further, the NADPH fluorescence slope in assay [5] is -5.1e-06 (inactive). Moreover, the slope in assay [6] was 0.00382 (inactive).

`O=C(c1ccc2nc3ccc(Cl)cc3c(=O)n2c1)N1CCC2(CC1)OCCO2` showed a cell count in [1] of 758. The inhibition was -20.4% (inactive) in assay [1], -56.7% (inactive) in [3], -8.72% (inactive) in assay [7] and -12% (inactive) in assay [8]. In assay [2], the inhibition of aggregation is 8% (inactive). In addition, the nuclei count in assay [2] came out at 110%; in assay [3] it was 125%. In addition, the fluorescence slope is -0.0098 (inactive) in [4] and 0.00414 (inactive) in assay [9]. Further, the NADPH fluorescence slope in assay [5] is 1.1e-05 (inactive).

As for `O=C(CN1CCN(Cc2cccc(Cl)c2)C1=O)N1CCC2(CC1)OCCO2`, the cell count in assay [1] turned out to be 363. In addition, the inhibition in [1] was 1.1% (inactive); in assay [3], 26.2% (inactive); in assay [7], 4.07% (inactive); in assay [8] it was 14% (inactive). Moreover, in assay [2], the inhibition of aggregation is 19.2% (inactive). For the same compound, the nuclei count in assay [2] was determined as 73.9%; in assay [3] it was 111%. Also, the fluorescence slope was -0.578 (inactive) in assay [4] and 0.00798 (inactive) in assay [9]. For the same compound, in [5], the NADPH fluorescence slope was -1.5e-05 (inactive).

In assay [1], `O=C(Cn1ncc2c3ccccc3n(Cc3ccc(F)cc3)c2c1=O)N1CCC2(CC1)OCCO2` showed a cell count of 454. Besides, the inhibition is 2.9% (inactive) in assay [1], -167% (inactive) in [3], 7.71% (inactive) in assay [7] and 2.33% (inactive) in assay [8]. Besides, the inhibition of aggregation in assay [2] was -17.5% (inactive). Besides, the nuclei count in assay [2] stood at 74.9%; in assay [3] it was 130%. For the same compound, the fluorescence slope in assay [4] is -0.295 (inactive). Moreover, the NADPH fluorescence slope in [5] is -5.2e-05 (inactive). In addition, in [6], the slope was 0.00589 (inactive).

`COc1ccc(CCNC(=O)c2c(N)n(CCN3CCOCC3)c3nc4ccccc4nc23)cc1`: in [1], the cell count stood at 403. Besides, the inhibition in assay [1] is 9.5% (inactive); in assay [3], -157% (inactive); in assay [7], -3.7% (inactive); in assay [8] it was -28.7% (inactive). Besides, in [2], the inhibition of aggregation was -9.7% (inactive). Also, the results for the nuclei count in [2] and in [3] were 90.9% and 115%, respectively. Also, the fluorescence slope in assay [4] was -0.454 (inactive); in assay [9] it was 0.00515 (inactive). In addition, the NADPH fluorescence slope in assay [5] is -7.3e-05 (inactive).
